# Measurements from ChEMBL document CHEMBL2163259, “ADME-guided design and synthesis of aryloxanyl pyrazolone derivatives to block mutant superoxide dismutase 1 (SOD1) cytotoxicity and protein aggregation: potential application for the treatment of amyotrophic lateral sclerosis” (J Med Chem, 2012).
# Calls of active or inactive are those of the source.
# Columns and labels:
# [1] = target: Neuropeptide Y receptor type 2 (Homo sapiens) (UniProt P49146); assay: Inhibition of human Neuropeptide Y Y2 receptor at 10 uM by radioligand displacement assay
# Procedure, shortened: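 Single concentration of 10 μM, tested in duplicate in a contract panel of 68 in vitro enzyme and receptor binding assays covering common adverse CNS, cardiovascular, pulmonary and genotoxic targets.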
# [2] = target: Alpha-2A adrenergic receptor (Homo sapiens) (UniProt P08913); assay: Inhibition of human adrenergic alpha2A receptor at 10 uM by radioligand displacement assay
# Procedure, shortened: (§1)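 LeadProfilingScreen panel of 68 in vitro enzyme and receptor assays. Compound tested at 10 μM in duplicate.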
# [3] = target: Histamine H3 receptor (Homo sapiens) (UniProt Q9Y5N1); assay: Inhibition of human histamine H3 receptor at 10 uM by radioligand displacement assay
# Procedure, shortened: (§2)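 Single concentration of 10 μM, tested in duplicate as part of a contracted panel of 68 in vitro enzyme and receptor assays. The panel covers common adverse CNS, cardiovascular, pulmonary and genotoxic targets.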
# Rattus norvegicus [4] = assay: Dose normalised AUC in Sprague-Dawley rat at 1 mg/kg, iv; type: ADME, organism-based; design: dose 1 mg/kg, route intravenous; settings: in vivo
# Procedure, shortened: (§3)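 Sprague-Dawley rats given a single 1 mg/kg bolus, intravenous or oral. Plasma PK parameters (AUC, dose-normalised AUC, half-life, clearance, Vss, Cmax, Tmax, oral bioavailability) derived from plasma levels.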
# [5] = AUClast in Sprague-Dawley rat at 1 mg/kg, po; type: ADME, organism-based; design: dose 1 mg/kg, route oral, time 0 - last; settings: plasma; procedure, shortened: as §3
# [6] = Drug uptake in B6SJL mouse brain at 300 mg/kg after 4 hrs; type: ADME, organism-based; design: dose 300 mg/kg; settings: read-out: Drug uptake
# Procedure, shortened: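 B6SJL mice given a 300 mg/kg intraperitoneal bolus. Blood and brain collected over 0–24 h, flash frozen in liquid nitrogen, stored at −80 °C. Analysed by mass spectrometry (ESI, MRM mode).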
# [7] = target: Platelet-activating factor receptor (Homo sapiens) (UniProt P25105); assay: Inhibition of platelet activating factor receptor at 10 uM by radioligand displacement assay; procedure, shortened: as §2
# [8] = target: Epidermal growth factor receptor (Homo sapiens) (UniProt P00533); assay: Inhibition of human epidermal growth factor receptor at 10 uM by radioligand displacement assay; procedure, shortened: as §2
# [9] = target: Adenosine receptor A2a (Homo sapiens) (UniProt P29274); assay: Inhibition of human adenosine A2 receptor at 10 uM by radioligand displacement assay; procedure, shortened: as §1
# [10] = target: 5-hydroxytryptamine receptor 1A (Homo sapiens) (UniProt P08908); assay: Inhibition of human 5HT1A receptor at 10 uM by radioligand displacement assay; procedure, shortened: as §1
# Rattus norvegicus [11] = species: Rattus norvegicus; assay: Inhibition of rat imidazoline I2 receptor at 10 uM by radioligand displacement assay; procedure, shortened: as §2
# Rattus norvegicus [12] = species: Rattus norvegicus; assay: Inhibition of rat GABA transporter at 10 uM by radioligand displacement assay; procedure, shortened: as §2
# hERG = hERG (Homo sapiens, UniProt Q12809); assay: Inhibition of human ERG at 10 uM by radioligand displacement assay; procedure, shortened: as §1
# [13] = target: Melatonin receptor type 1A (Homo sapiens) (UniProt P48039); assay: Inhibition of human MT1 receptor at 10 uM by radioligand displacement assay; procedure, shortened: as §1
# Plasma = assay: Plasma protein binding in rat; type: ADME, cell-free
# [14] = Plasma concentration in B6SJL mouse at 300 mg/kg after 24 hrs by mass spectrometry; type: ADME, organism-based; design: dose 300 mg/kg
# Procedure, shortened: (§4)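 B6SJL mice were given a single 300 mg/kg intraperitoneal bolus. Blood and brain were collected at 0, 1, 3, 6, 12 and 24 h, flash-frozen in liquid nitrogen and stored at -80 °C. Samples were analyzed by mass spectrometry with ESI ionization in MRM mode.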
# [15] = target: Alpha-1D adrenergic receptor (Homo sapiens) (UniProt P25100); assay: Inhibition of human adrenergic alpha1D receptor at 10 uM by radioligand displacement assay; procedure, shortened: as §1
# Rattus norvegicus [16] = species: Rattus norvegicus; assay: Inhibition of rat purinergic P2Y receptor at 10 uM by radioligand displacement assay; procedure, shortened: as §2
# Cerebral cortex neuron = assay: Cytoprotection in rat Primary cortical neurons incubated for 24 hrs and measured 72 hrs post compound dose by cytotoxicity protection assay; type: functional, cell-based
# Procedure, shortened: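 Primary cortical neurons from E18 Sprague-Dawley or Fischer 344 rat brain, dissociated with papain (2 mg/mL, 30 min, 37 °C), plated on poly-D-lysine at 20,000 cells/well, cultured 5 days (~90% neurons). Six-point dose response from 100 μM top, roughly one-third dilutions; 24 h pre-incubation, then MG132 100 nM. Viability read 48 h later by Calcein-AM (1 μM, 20 min, RT) fluorescence. Active = viability ≥5 SD above MG132 controls.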
# Homo sapiens = species: Homo sapiens; assay: Inhibition of human Sigma delta2 receptor at 10 uM by radioligand displacement assay; procedure, shortened: as §1
# [17] = target: Sodium-dependent serotonin transporter (Homo sapiens) (UniProt P31645); assay: Inhibition of human serotonin transporter at 10 uM by radioligand displacement assay; procedure, shortened: as §2
# [18] = Plasma concentration in B6SJL mouse at 300 mg/kg after 6 hrs by mass spectrometry; type: ADME, organism-based; design: dose 300 mg/kg
# Procedure, shortened: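 Single 300 mg/kg bolus i.p. injection in B6SJL mice; blood and brain collected at 0, 1, 3, 6, 12 and 24 h, flash frozen in liquid nitrogen and stored at -80 °C. Samples analysed by mass spectrometry with ESI ionization in MRM mode.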
# [19] = target: Estrogen receptor (Homo sapiens) (UniProt P03372); assay: Inhibition of human estrogen receptor-alpha at 10 uM by radioligand displacement assay; procedure, shortened: as §2
# Cytochrome P450 2C9 = Cytochrome P450 2C9 (Homo sapiens, UniProt P11712); assay: Inhibition of CYP2C9; type: ADME
# Procedure, shortened: (§5)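 Reversible inhibition of CYP isozymes in human liver microsomes, each isozyme with a single probe substrate. CYP3A4 tested with both testosterone and midazolam. IC50 determined.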
# [20] = tested on: Superoxide dismutase [Cu-Zn] (Homo sapiens), P00441 [G94A]; assay: Inhibition of SOD1 G93A mutant aggregation-induced cytotoxicity in human SH-SY5Y cells by cytotoxicity protection assay; type: cell-based
# [21] = target: Alpha-1A adrenergic receptor (Rattus norvegicus) (UniProt P43140); assay: Inhibition of rat adrenergic alpha1A receptor at 10 uM by radioligand displacement assay; procedure, shortened: as §2
# [22] = target: Muscarinic acetylcholine receptor M2 (Homo sapiens) (UniProt P08172); assay: Inhibition of human muscarinic M2 receptor at 10 uM by radioligand displacement assay; procedure, shortened: as §2
# Mus musculus [23] = assay: Neuroprotective activity in SOD1 G93A mutant B6SJL mouse ALS model assessed as life extension at 20 mg/kg administered qd for 1 week relative to untreated control; type: functional
# Cytochrome P450 3A4 = Cytochrome P450 3A4 (Homo sapiens, UniProt P08684); assay: Inhibition of CYP3A4 using testosterone as substrate; type: ADME; procedure, shortened: as §5
# Mus musculus [24] = assay: Neuroprotective activity in SOD1 G93A mutant B6SJL mouse ALS model assessed as life extension at 1 mg/kg administered qd for 1 week (reference value: 125.7 +/- 4.9 days); type: functional
# [25] = Plasma concentration in B6SJL mouse at 300 mg/kg after 12 hrs by mass spectrometry; type: ADME, organism-based; design: dose 300 mg/kg; procedure, shortened: as §4
# [26] = Clearance in Sprague-Dawley rat at 1 mg/kg, iv; type: ADME, organism-based; design: dose 1 mg/kg, route intravenous; settings: in vivo; procedure, shortened: as §3
# Alpha-1A adrenergic receptor (Rattus norvegicus), sequence (P43140 whole entry): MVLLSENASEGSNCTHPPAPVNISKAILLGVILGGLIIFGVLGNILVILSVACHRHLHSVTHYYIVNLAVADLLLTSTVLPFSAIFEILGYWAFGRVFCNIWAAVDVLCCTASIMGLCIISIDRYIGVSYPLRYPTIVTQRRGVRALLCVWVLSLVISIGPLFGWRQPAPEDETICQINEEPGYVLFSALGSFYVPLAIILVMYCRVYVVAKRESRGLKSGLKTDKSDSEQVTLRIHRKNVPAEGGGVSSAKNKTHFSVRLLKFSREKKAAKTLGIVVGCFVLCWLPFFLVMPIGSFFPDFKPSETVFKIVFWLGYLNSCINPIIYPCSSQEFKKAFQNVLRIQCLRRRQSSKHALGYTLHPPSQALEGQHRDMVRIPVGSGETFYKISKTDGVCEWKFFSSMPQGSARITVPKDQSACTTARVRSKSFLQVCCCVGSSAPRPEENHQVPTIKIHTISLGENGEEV
# Sodium-dependent serotonin transporter (Homo sapiens), sequence (P31645 whole entry, looked up): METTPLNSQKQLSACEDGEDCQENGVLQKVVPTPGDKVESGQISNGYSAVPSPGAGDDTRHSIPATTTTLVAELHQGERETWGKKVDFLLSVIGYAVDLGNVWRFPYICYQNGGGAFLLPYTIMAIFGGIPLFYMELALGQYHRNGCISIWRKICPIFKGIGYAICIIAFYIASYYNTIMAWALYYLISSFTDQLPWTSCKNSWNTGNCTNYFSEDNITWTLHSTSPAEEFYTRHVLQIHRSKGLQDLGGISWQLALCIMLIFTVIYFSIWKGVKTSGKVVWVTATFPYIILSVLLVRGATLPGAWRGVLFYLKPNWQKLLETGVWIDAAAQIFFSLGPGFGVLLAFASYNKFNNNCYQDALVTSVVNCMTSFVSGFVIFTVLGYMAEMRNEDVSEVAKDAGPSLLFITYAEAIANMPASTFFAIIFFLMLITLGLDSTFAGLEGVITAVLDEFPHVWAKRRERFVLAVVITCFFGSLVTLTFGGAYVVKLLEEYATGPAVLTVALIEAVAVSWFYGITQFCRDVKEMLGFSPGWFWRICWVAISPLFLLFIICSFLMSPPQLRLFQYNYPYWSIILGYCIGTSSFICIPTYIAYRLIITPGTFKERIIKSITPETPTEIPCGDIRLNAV
# Melatonin receptor type 1A (Homo sapiens), sequence (P48039 whole entry): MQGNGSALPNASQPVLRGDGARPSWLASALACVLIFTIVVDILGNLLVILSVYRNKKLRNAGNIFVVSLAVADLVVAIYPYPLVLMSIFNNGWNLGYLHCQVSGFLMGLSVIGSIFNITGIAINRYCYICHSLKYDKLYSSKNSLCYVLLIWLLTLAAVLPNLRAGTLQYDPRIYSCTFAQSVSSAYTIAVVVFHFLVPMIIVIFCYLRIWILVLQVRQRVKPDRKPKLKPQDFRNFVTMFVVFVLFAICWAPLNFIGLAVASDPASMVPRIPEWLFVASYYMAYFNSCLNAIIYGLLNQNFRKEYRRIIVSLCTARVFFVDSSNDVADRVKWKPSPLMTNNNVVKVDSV
# Adenosine receptor A2a (Homo sapiens), sequence (P29274 whole entry): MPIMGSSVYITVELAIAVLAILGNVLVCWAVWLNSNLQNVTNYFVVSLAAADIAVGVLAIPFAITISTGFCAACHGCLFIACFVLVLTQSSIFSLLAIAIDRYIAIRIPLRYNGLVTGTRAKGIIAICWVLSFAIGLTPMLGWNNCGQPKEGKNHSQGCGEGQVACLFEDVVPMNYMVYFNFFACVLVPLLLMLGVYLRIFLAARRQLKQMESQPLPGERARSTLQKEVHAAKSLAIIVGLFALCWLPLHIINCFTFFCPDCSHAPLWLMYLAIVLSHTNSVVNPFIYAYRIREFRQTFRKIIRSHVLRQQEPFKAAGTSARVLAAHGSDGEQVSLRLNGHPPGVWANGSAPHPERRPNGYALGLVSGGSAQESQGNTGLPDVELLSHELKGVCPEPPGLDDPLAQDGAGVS
# Estrogen receptor (Homo sapiens), sequence (P03372 whole entry): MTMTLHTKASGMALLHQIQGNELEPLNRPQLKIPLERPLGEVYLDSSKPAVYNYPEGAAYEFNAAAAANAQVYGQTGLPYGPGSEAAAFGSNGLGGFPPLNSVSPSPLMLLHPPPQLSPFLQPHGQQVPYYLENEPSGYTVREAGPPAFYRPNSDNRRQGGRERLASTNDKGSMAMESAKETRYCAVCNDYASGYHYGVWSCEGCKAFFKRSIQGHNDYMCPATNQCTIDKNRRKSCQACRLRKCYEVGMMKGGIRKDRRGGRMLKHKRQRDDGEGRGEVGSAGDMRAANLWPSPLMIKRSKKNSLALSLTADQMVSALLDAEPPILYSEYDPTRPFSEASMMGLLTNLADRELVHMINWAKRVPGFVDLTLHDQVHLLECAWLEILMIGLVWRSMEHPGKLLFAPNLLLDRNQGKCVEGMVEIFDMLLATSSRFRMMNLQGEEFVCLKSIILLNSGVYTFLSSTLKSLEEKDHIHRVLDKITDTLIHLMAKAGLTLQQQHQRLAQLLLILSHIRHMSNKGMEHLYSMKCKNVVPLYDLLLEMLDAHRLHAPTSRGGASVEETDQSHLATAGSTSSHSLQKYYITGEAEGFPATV
# Epidermal growth factor receptor (Homo sapiens), sequence (P00533 whole entry): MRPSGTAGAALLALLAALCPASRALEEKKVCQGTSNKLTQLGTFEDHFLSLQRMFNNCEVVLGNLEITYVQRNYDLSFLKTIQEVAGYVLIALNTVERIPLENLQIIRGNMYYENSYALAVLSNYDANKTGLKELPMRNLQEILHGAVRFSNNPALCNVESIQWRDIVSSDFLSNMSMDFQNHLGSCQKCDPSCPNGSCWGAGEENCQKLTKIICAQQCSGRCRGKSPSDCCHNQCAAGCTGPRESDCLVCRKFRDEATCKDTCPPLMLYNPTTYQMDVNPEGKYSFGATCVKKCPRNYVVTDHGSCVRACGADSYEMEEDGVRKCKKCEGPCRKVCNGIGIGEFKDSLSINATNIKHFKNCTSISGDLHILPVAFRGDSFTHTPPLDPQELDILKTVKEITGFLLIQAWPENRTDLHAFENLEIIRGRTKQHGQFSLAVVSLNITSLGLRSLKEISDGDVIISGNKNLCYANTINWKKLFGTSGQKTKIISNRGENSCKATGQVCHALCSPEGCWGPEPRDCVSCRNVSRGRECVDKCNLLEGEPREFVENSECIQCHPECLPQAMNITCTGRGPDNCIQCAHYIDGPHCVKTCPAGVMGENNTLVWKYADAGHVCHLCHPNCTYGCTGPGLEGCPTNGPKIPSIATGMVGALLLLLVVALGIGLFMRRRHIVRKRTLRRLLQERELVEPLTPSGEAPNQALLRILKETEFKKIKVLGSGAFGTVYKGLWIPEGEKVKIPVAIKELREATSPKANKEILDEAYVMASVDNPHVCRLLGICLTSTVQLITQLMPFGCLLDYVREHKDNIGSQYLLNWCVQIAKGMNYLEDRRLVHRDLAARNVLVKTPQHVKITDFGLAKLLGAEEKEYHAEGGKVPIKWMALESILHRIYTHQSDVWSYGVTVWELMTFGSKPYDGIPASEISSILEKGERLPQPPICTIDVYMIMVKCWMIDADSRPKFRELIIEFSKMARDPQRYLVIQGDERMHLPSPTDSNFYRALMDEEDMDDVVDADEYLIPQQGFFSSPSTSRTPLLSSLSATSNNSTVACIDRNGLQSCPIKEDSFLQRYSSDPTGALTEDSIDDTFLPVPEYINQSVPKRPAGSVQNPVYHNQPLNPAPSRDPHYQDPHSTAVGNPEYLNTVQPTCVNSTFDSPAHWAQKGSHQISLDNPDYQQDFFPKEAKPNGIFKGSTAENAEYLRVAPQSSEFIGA
# Cytochrome P450 3A4, sequence (P08684 whole entry): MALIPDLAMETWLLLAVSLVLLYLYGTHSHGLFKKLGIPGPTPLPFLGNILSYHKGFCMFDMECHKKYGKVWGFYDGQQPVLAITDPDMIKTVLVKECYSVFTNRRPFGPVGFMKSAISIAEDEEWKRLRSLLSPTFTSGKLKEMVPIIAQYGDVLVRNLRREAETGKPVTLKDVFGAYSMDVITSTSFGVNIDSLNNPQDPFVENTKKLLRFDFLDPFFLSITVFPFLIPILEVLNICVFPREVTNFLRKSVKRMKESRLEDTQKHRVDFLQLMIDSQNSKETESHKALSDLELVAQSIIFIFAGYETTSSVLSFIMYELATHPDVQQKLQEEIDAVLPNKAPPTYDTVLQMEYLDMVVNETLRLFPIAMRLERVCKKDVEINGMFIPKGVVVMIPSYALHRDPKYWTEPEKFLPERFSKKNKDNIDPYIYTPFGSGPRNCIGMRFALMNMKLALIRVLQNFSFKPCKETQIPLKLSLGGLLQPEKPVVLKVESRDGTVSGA
# Histamine H3 receptor (Homo sapiens), sequence (Q9Y5N1 whole entry): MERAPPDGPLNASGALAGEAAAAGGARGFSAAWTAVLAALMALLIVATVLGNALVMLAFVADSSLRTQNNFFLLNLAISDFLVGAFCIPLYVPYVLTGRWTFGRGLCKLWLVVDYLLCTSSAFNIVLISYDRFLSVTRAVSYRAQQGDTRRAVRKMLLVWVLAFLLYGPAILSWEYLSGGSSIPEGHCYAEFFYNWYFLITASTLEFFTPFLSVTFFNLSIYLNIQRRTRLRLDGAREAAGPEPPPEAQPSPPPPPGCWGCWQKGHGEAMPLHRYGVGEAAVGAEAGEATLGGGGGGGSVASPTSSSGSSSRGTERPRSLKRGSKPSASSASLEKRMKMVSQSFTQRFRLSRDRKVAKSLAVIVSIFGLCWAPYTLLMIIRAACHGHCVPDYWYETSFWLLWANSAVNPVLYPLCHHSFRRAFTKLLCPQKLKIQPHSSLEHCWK
# Neuropeptide Y receptor type 2 (Homo sapiens), sequence (P49146 whole entry): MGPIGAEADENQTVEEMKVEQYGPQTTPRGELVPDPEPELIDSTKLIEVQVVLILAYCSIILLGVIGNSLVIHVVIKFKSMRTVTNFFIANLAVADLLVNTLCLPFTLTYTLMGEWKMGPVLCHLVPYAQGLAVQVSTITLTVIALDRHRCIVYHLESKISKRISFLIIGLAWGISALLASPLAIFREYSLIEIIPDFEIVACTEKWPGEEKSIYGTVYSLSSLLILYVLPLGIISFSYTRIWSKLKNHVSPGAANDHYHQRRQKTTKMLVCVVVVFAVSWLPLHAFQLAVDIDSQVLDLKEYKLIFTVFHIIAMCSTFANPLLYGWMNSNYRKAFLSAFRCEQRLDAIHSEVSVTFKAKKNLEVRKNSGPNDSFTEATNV
compound,measurement,setting,value
O=c1cc(COc2cc(Cl)cc(Cl)c2)[nH][nH]1,inhibition,[1],6%
same,inhibition,[2],8%
same,inhibition,[3],15%
same,AUC/dose,Rattus norvegicus [4],184 ng·h/mL/mg/kg
same,AUC(0-t),[5],42 ng·h/mL
same,concentration at 4 h,[6],194 µM
same,inhibition,[7],-1%
same,inhibition,[8],5%
same,inhibition,[9],-2%
same,inhibition,[10],-6%
same,inhibition,Rattus norvegicus [11],12%
same,inhibition,Rattus norvegicus [12],-4%
same,inhibition at 10 µM,hERG,-7%
same,inhibition,[13],3%
same,PPB,Plasma,98%
same,concentration at 24 h,[14],6.5 µM
same,inhibition,[15],3%
same,inhibition,Rattus norvegicus [16],5%
same,Activity,Cerebral cortex neuron,Active
same,inhibition,Homo sapiens,5%
same,inhibition,[17],-6%
same,concentration at 6 h,[18],347 µM
same,inhibition,[19],10%
same,IC50,Cytochrome P450 2C9,> 50 µM
same,inhibition,[20],Active
same,inhibition,[21],-2%
same,inhibition,[22],-2%
same,Activity,Mus musculus [23],13.3%
same,IC50,Cytochrome P450 3A4,> 50 µM
same,Survival,Mus musculus [24],129.2 days
same,concentration at 12 h,[25],248 µM
same,clearance,[26],92 mL/min/kg
